Experimental data published in the M2OR odorant receptor database.
Residue numbers refer to the chain shown, from its start.

Key:
Details in all cases: stereoisomer not certain
[1] = target: T1, OR52I1 (Homo sapiens) (UniProt Q8NGK6)
T1 sequence (whole entry): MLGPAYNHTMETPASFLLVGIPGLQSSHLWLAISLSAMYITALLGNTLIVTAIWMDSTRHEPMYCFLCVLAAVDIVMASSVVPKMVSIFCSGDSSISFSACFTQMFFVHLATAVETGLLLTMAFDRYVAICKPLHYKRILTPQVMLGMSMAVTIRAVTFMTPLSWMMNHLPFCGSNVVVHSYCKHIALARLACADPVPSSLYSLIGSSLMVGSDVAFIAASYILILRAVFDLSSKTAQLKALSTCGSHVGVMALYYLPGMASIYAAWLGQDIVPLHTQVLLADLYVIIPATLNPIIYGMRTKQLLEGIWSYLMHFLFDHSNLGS
How it was run: (§1)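 Transient luciferase assays in mammalian cell lines were common, though methods varied by source. The values come from published papers and their supplementary material, with extra details from the original authors when needed. Responsive refers to a measured signal the original authors judged statistically different from baseline, and non-responsive (inactive) to the remainder.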

[2] = target: T2, OR52I2 (Homo sapiens) (UniProt Q8NH67)
T2 sequence (whole entry): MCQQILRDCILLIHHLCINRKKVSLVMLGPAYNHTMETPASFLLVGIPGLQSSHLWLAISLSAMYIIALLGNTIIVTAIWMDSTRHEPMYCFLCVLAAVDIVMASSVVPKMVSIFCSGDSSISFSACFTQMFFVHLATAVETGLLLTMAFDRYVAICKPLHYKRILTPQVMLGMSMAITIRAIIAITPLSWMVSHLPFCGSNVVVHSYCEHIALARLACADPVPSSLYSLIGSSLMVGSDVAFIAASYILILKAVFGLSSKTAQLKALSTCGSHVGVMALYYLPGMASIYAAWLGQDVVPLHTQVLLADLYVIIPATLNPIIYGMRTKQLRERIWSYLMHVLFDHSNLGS
How it was run: as §1

[3] = target: OR52J3 (Homo sapiens) (UniProt Q8NH60)
How it was run: as §1

[4] = target: T3, OR52K1 (Homo sapiens) (UniProt Q8NGK4)
T3 sequence (whole entry): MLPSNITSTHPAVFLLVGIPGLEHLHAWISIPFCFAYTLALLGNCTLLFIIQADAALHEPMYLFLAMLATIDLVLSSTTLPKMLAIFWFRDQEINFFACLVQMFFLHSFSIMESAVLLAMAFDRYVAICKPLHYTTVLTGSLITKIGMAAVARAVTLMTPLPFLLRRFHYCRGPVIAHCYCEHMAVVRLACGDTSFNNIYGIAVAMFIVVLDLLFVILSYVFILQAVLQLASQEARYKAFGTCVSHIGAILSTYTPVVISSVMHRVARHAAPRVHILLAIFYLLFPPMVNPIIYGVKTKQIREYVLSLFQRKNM
How it was run: as §1

[5] = target: T4, OR52K2 (Homo sapiens) (UniProt Q8NGK3)
T4 sequence (whole entry): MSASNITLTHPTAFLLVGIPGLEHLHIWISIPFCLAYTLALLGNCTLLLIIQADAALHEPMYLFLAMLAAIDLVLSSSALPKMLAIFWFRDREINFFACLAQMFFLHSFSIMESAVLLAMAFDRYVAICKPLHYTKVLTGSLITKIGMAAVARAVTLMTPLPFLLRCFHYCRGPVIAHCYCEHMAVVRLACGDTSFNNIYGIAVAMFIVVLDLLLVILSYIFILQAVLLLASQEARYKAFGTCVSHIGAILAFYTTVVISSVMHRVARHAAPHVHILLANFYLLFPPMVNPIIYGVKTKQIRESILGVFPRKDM
How it was run: as §1

[6] = target: T5, OR52L1 (Homo sapiens) (UniProt Q8NGH7)
T5 sequence (whole entry): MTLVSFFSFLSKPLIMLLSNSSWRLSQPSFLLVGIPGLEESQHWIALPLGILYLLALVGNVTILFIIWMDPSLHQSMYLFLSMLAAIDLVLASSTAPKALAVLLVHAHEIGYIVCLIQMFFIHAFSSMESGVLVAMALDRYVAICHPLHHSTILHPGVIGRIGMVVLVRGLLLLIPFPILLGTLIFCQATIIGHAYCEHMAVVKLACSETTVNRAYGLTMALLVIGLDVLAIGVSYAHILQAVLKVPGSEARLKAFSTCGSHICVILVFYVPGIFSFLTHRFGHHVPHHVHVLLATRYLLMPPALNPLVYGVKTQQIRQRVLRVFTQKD
How it was run: as §1

[7] = target: T6, OR52M1 (Homo sapiens) (UniProt Q8NGK5)
T6 sequence (whole entry): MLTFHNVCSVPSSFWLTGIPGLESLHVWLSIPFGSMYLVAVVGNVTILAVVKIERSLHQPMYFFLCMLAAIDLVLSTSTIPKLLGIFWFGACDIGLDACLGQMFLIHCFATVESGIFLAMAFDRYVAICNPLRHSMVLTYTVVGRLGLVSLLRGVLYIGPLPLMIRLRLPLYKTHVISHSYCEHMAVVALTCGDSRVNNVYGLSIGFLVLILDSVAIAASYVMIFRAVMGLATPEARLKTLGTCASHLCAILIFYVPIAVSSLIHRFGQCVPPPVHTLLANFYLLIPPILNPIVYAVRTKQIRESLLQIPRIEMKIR
How it was run: as §1

[8] = target: T7, OR52N1 (Homo sapiens) (UniProt Q8NH53)
T7 sequence (whole entry): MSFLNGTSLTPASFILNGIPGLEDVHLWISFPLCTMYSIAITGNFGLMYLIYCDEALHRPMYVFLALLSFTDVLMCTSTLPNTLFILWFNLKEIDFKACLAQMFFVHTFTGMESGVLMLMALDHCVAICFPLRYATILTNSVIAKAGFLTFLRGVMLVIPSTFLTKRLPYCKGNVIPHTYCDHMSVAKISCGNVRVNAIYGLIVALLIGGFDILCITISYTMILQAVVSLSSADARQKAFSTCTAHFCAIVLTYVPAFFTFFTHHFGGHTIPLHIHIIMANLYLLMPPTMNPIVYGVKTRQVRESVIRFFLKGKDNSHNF
How it was run: as §1

[9] = target: T8, OR52N2 (Homo sapiens) (UniProt Q8NGI0)
T8 sequence (whole entry): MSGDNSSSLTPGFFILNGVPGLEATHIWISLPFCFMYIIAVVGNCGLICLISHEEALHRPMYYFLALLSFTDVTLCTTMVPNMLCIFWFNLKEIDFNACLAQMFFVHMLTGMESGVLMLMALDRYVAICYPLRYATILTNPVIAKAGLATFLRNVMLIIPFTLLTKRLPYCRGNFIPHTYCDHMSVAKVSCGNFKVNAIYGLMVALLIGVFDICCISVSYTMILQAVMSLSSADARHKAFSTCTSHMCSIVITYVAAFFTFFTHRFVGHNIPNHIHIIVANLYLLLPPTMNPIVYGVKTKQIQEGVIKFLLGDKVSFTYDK
How it was run: as §1

[10] = target: T9, OR52N4 (Homo sapiens) (UniProt Q8NGI2)
T9 sequence (whole entry): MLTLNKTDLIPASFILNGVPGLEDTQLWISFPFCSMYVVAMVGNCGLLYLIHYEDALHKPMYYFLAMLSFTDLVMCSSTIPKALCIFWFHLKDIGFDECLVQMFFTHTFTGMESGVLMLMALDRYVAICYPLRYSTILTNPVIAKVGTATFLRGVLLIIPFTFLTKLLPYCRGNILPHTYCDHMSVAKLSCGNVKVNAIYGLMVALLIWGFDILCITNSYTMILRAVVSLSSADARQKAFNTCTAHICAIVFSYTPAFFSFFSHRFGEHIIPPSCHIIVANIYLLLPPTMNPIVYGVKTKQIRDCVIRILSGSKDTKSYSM
How it was run: as §1

[11] = target: T10, OR52N5 (Homo sapiens) (UniProt Q8NH56)
T10 sequence (whole entry): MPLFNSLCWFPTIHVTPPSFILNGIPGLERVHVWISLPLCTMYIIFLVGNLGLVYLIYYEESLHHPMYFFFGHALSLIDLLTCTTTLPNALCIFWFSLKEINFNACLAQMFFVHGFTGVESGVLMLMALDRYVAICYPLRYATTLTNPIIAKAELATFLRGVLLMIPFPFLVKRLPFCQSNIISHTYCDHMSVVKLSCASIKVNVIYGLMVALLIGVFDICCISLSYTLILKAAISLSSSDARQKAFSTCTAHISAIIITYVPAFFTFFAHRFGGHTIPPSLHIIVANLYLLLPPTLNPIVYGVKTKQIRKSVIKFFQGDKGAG
How it was run: as §1

[12] = target: T11, OR52R1 (Homo sapiens) (UniProt Q8NGF1)
T11 sequence (whole entry): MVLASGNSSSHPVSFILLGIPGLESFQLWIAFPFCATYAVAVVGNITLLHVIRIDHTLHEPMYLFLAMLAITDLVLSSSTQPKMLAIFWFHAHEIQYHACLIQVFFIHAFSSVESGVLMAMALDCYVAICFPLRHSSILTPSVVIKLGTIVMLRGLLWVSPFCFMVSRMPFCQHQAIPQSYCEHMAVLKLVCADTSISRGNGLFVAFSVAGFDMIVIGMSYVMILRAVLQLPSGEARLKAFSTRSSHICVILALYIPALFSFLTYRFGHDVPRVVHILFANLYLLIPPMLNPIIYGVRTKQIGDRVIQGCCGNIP
How it was run: as §1

[13] = target: T12, OR52W1 (Homo sapiens) (UniProt Q6IF63)
T12 sequence (whole entry): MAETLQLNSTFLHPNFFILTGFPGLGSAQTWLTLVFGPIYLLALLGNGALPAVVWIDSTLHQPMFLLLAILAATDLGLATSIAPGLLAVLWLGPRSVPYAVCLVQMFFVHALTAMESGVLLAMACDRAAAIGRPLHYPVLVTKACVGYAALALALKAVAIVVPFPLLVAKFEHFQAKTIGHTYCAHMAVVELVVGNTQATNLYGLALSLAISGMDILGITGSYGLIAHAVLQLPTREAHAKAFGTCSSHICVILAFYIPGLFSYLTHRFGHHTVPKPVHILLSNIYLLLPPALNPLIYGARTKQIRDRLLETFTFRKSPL
How it was run: as §1

[14] = target: T13, OR56A1 (Homo sapiens) (UniProt Q8NGH5)
T13 sequence (whole entry): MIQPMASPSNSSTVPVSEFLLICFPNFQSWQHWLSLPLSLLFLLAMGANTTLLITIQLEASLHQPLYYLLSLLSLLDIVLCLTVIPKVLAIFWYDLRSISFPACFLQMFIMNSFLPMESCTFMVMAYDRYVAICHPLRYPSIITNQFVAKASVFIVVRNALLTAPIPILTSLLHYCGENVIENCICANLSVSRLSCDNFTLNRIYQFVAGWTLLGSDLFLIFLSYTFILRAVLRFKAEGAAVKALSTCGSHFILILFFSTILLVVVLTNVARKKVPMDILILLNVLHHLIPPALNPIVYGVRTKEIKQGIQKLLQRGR
How it was run: as §1

[15] = target: T14, OR56A3 (Homo sapiens) (UniProt Q8NH54)
T14 sequence (whole entry): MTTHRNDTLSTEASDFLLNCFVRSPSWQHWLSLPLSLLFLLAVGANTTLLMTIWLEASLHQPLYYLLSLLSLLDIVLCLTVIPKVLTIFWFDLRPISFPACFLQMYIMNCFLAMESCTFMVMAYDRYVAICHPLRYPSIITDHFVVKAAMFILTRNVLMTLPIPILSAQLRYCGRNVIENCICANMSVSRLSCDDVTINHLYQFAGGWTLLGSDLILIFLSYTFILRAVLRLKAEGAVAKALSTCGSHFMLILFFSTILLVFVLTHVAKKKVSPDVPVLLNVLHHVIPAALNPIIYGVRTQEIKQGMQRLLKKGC
How it was run: as §1

[16] = target: T15, OR56A5 (Homo sapiens) (UniProt P0C7T3)
T15 sequence (whole entry): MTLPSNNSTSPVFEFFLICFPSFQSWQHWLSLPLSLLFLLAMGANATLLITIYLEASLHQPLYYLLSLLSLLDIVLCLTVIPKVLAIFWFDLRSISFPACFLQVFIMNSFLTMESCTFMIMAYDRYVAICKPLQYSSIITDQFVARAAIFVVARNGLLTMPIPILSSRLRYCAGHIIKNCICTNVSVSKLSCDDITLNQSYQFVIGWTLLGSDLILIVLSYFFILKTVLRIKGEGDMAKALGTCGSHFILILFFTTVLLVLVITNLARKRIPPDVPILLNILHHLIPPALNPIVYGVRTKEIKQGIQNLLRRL
How it was run: as §1

[17] = target: T16, OR56B1 (Homo sapiens) (UniProt Q8NGI3)
T16 sequence (whole entry): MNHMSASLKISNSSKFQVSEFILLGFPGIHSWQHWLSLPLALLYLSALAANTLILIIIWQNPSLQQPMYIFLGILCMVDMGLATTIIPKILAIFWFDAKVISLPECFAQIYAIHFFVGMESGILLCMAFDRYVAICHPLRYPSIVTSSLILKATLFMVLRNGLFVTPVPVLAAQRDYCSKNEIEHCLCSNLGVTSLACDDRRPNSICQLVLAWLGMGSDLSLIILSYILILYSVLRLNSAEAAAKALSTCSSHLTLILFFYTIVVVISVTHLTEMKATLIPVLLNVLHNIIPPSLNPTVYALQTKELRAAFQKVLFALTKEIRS
How it was run: as §1

[18] = target: T17, OR52L1 (Homo sapiens) (UniProt Q8NGH7); remark: listed apart in the source
T17 sequence (whole entry): T5 sequence (whole entry) with R140C, R161C, T183K, R297W
How it was run: as §1

[19] = target: T18, OR56A4 (Homo sapiens) (UniProt Q8NGH8)
T18 sequence (whole entry): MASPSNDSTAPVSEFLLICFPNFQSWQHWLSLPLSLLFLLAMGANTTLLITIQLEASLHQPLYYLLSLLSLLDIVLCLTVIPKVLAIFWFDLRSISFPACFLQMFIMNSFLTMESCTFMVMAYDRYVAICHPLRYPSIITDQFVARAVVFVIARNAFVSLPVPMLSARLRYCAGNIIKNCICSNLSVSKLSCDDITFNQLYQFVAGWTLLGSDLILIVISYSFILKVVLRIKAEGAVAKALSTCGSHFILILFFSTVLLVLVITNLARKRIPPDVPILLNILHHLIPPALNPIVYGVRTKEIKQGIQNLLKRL
How it was run: as §1

Measured: odorant receptor agonist call

Chain of OR52J3 (Homo sapiens) (Q8NH60 whole entry): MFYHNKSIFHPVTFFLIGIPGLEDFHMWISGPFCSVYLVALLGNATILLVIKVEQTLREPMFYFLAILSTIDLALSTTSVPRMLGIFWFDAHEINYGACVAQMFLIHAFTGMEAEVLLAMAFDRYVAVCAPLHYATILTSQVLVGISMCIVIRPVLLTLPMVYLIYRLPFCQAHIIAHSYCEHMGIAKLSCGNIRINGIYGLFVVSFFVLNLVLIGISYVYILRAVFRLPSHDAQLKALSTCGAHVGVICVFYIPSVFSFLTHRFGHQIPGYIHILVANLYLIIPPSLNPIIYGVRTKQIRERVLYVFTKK

CCC1OC(=O)C(O)=C1C (stereo not given)
not listed: [18] | [19]
inactive: all other assays above

CCCCCCC=CCCC=O
not listed: [6]
inactive: all other assays above
